≈ marks a conversion by molar mass, not a printed value. Calls of active or inactive are those of the source. The rule behind the calls is not given here.
Experiments:
Candida albicans [1] = assay: Antibiofilm activity against Candida albicans ATCC 24433 after 24 hrs by XTT-based colorimetric assay; format: functional; details: ATCC 24433, 24 h
Procedure, shortened: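 XTT assay: YPD overnight culture, PBS-washed, 1.0 × 10^6 cfu/mL in RPMI-1640/MOPS; biofilms formed at 37 °C for 24 h, washed, then treated 24 h at 37 °C; 0.5 mg/mL XTT for 2 h, read at 490 nm. MIC = lowest concentration giving ≥80% reduction in XTT signal.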

Candida albicans [2] = assay: Antibiofilm activity against Candida albicans ATCC 24433 at 1000 ug/ml after 24 hrs by scanning electron microscopic analysis; format: functional, organism-based
Procedure, shortened: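 Biofilms grown from 1.0 × 10^6 cfu/mL suspensions on poly-L-lysine-treated glass coverslips, 37 °C for 24 h. PBS-washed three times, then exposed to drug for another 24 h. Fixed overnight in 2.5% glutaraldehyde in 0.2 M PBS (pH 7.2), then 1% osmium for 2 h. Ethanol-dehydrated, critical-point dried, gold-coated, and imaged by SEM at high vacuum, 10 kV.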

Candida albicans [3] = assay: Antifungal activity against Candida albicans ATCC 24433 assessed as growth inhibition after 24 hrs by broth microdilution assay; format: functional; details: ATCC 24433, 24 h
Procedure, shortened: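 Broth microdilution: 24-h colonies suspended in 0.85% saline, diluted in RPMI-1640 with MOPS to 1.0 × 10^4 cfu/mL final, mixed 1:1 with sample; 35 °C, 24 h; OD 595 nm. MIC = lowest concentration giving 80% growth reduction. Fluconazole positive control; SD from three independent experiments.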

Candida albicans [4] = assay: Antibiofilm activity against Candida albicans ATCC 24433 at 1000 ug/ml after 24 hrs by XTT-based colorimetric assay; format: functional, organism-based
Procedure, shortened: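 Biofilms grown from overnight YPD cells, PBS-washed and resuspended to 1.0 × 10^6 cfu/mL in RPMI-1640 plus MOPS, 37 °C for 24 h. After three PBS washes, treated a further 24 h at 37 °C. Then 0.5 mg/mL XTT for 2 h, read at 490 nm. MIC taken as the lowest concentration giving ≥80% reduction in XTT reduction.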

With `OC(Cn1cncn1)(Cn1cncn1)c1ccc(F)cc1F` [FLUCONAZOLE] the MIC80 (Candida albicans [1]) was greater than 1000 µg/mL, the Activity (Candida albicans [2]) was “inactive” and the MIC80 (Candida albicans [3]) was 0.25 µg/mL (≈ 0.816 µM). For the same compound, the Activity (Candida albicans [4]) was “inactive”.

From ChEMBL document CHEMBL3751733, “Synergistic Antifungal Meroterpenes and Dioxolanone Derivatives from the Endophytic Fungus Guignardia sp” (J Nat Prod, 2015)
